Test results: ChEMBL document CHEMBL1782035, “Synthesis and SAR of piperazine amides as novel c-jun N-terminal kinase (JNK) inhibitors” (Bioorg Med Chem Lett, 2009)
Activity calls are given as the source filed them. The calls are words filed in the database; no cut-off is given here.

Assays:
[1] = Inhibition of p38
[2] = target: Mitogen-activated protein kinase 8 (Homo sapiens, UniProt P45983); test: Inhibition of JNK1 using biotinylated ATF2 and ATP substrates by HTRF assay
In short: (§1)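 HTRF kinase assay with final JNK1 at 0.1 nM or JNK3 at 0.3 nM, biotinylated ATF-2 at 0.4 nM and ATP at 1 μM. Phospho-Thr71-ATF-2 product was detected with a Europium-cryptate anti-phospho-Thr71-ATF-2 antibody and a streptavidin-allophycocyanin-XL acceptor. 10-point dose-response curves were run in duplicate, and IC50 was obtained from a four-parameter logistic fit.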

[3] = target: Mitogen-activated protein kinase 10 (Homo sapiens, UniProt P53779); test: Inhibition of JNK3 using biotinylated ATF2 and ATP substrates by HTRF assay; in short: as §1
Sequence of Mitogen-activated protein kinase 10 (P53779 whole entry): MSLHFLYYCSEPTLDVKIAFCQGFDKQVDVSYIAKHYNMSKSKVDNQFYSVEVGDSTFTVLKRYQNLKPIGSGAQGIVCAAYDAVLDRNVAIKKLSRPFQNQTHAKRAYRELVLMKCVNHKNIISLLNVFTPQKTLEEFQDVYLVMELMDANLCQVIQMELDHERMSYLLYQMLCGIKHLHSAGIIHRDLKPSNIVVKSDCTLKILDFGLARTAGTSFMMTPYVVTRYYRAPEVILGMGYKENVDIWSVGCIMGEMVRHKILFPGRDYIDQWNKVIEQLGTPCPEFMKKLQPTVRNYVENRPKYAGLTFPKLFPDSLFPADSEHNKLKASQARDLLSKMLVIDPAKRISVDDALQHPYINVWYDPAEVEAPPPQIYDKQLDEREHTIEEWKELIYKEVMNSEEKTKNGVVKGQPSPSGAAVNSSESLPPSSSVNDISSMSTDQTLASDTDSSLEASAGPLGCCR

[4] = Inhibition of JNK-mediated c-jun phosphorylation in rat INS-1 cells by ELISA incubated for 3 hrs at 37 degC; format: cell-based; details: INS1, 3 h
In short: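 INS-1 β-pancreatic cells seeded at 3.5 × 10^4 cells/well in RPMI 1640 with 10% FBS, cultured overnight at 37 °C, 5% CO2. Cells exposed 3 h to 4 mM streptozoicin plus inhibitor (DMSO) in a 10-point dilution spanning four logs, then lysed. Phospho-c-jun captured overnight at 4 °C by sandwich ELISA, TMB read at 450 nm; EC50 from four-parameter logistic.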

Sequence of Mitogen-activated protein kinase 8 (P45983 whole entry): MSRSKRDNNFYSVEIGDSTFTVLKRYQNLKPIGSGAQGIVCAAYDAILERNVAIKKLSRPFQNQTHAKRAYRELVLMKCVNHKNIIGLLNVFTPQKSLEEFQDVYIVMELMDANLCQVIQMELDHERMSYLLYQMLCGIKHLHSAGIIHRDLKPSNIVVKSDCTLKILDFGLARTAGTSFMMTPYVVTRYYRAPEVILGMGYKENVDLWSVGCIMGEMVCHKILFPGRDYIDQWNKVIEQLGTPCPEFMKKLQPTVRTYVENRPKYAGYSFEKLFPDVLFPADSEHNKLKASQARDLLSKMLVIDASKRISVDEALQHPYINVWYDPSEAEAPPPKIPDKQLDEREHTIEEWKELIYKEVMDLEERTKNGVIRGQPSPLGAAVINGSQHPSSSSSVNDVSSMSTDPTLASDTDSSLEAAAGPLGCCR

Row | SMILES | IC50 [1] [nM] | IC50 [2] [nM] | IC50 [3] [nM] | inhibition [1] | IC50 [4] [nM]
1 | CCN1CCN(c2c(Cl)cccc2NC(=O)c2ccc(Br)o2)CC1 | > 20000 | 490 | – | – | –
2 | C=CCN1CCN(c2c(Cl)cccc2NC(=O)c2ccc[nH]2)CC1 | – | 4500 | 8900 | – | –
3 | C=CCN1CCN(c2c(Cl)cccc2NC(=O)c2cccc(Br)n2)CC1 | – | – | 2000 | – | –
4 | O=C(Nc1cccc(Cl)c1N1CCN(C(=O)C(F)(F)F)CC1)c1ccc(Br)o1 | – | > 20000 | > 20000 | inactive | –
5 | CC(C)(C)OC(=O)N1CCN(c2c(Cl)cccc2NC(=O)c2ccc(Br)o2)CC1 | – | 6300 | > 20000 | inactive | –
6 | O=C(Nc1cccc(Cl)c1N1CCNCC1)c1ccc(Br)o1 | – | 4100 | 9900 | inactive | –
7 | C=CCN1CCN(c2c(Cl)cccc2NC(=O)c2nc(Br)cs2)CC1 | – | 1800 | 1800 | – | –
8 | C=CCN1CCN(c2c(Cl)cccc2NC(=O)c2cscn2)CC1 | – | – | 2300 | – | –
9 | C=CCN1CCN(c2c(Br)cccc2NC(=O)c2ccc(Br)o2)CC1 | – | > 20000 | > 20000 | inactive | –
10 | C=CCN1CCN(c2c(NC(=O)c3ccc(Br)o3)cccc2-c2ccccc2)CC1 | – | > 20000 | > 20000 | inactive | –
11 | Cc1cccc(NC(=O)c2ccc(Nc3ccccc3)o2)c1N1CCC2(CC1)OCCO2 | – | > 20000 | > 20000 | – | –
12 | C=CCN1CCN(c2c(Cl)cccc2NC(=O)c2cccc(C)n2)CC1 | – | 1800 | 2000 | – | –
13 | C=CCN1CCN(c2c(NC(=O)c3ccc(Br)o3)cccc2C(F)(F)F)CC1 | – | > 20000 | > 20000 | inactive | –
14 | O=C(Nc1cccc(Cl)c1N1CCN(CCc2ccccc2)CC1)c1ccc(Br)o1 | – | 900 | 1400 | inactive | –
15 | C=CCN1CCN(c2c(Cl)cccc2NC(=O)c2ncccn2)CC1 | – | > 20000 | > 20000 | – | –
16 | CC(=O)Nc1ccc(C(=O)Nc2cccc(C)c2N2CCC3(CC2)OCCO3)o1 | – | 5800 | 11000 | – | –
17 | Cc1cccc(NC(=O)c2ccc(Cc3ccccc3)o2)c1N1CCC2(CC1)OCCO2 | – | 3200 | 4800 | – | –
18 | C=CCN1CCN(c2c(NC(=O)c3ccc(Br)o3)cccc2Nc2ccccc2)CC1 | – | > 20000 | > 20000 | inactive | –
19 | C#CCN1CCN(c2c(Cl)cccc2NC(=O)c2ccc(Br)o2)CC1 | – | 140 | – | inactive | –
20 | C=CCN1CCN(c2c(Cl)cccc2NC(=O)c2csc(C)n2)CC1 | – | – | 5800 | – | –
21 | CC(C)N1CCN(c2c(Cl)cccc2NC(=O)c2ccc(Br)o2)CC1 | – | 1500 | 2200 | inactive | –
22 | C=CCN1CCN(c2c(Cl)cccc2NC(=O)c2ccno2)CC1 | – | – | 5000 | – | –
23 | C=CCN1CCN(c2c(Cl)cccc2NC(=O)c2cccc(Br)c2)CC1 | – | 7100 | 6400 | – | –
24 | C=CCN1CCN(c2c(Cl)cccc2NC(=O)c2ccc(C#N)cn2)CC1 | – | > 20000 | > 20000 | – | –

Now from value to compound:

Row | IC50 [1] [nM] | IC50 [2] [nM] | IC50 [3] [nM] | inhibition [1] | IC50 [4] [nM] | SMILES
25 | – | 90 | 60 | – | – | Cc1cccc(NC(=O)c2ccc(Br)o2)c1N1CCC2(CC1)OCCO2
26 | – | 400 | 540 | inactive | 3300 | C=C(C)CN1CCN(c2c(Cl)cccc2NC(=O)c2ccc(Br)o2)CC1
27 | – | 110 | 290 | inactive | – | C#CCN1CCN(c2c(F)cccc2NC(=O)c2ccc(Br)o2)CC1
28 | – | 240 | 330 | inactive | – | C=CCN1CCN(c2c(Cl)cccc2NC(=O)c2ccc(Br)o2)CC1
29 | – | 110 | 110 | – | – | CC#Cc1ccc(C(=O)Nc2cccc(C)c2N2CCC3(CC2)OCCO3)o1
30 | – | 210 | 410 | – | – | Cc1cccc(NC(=O)c2ccc(F)o2)c1N1CCC2(CC1)OCCO2
31 | – | 630 | 900 | inactive | – | CCCN1CCN(c2c(Cl)cccc2NC(=O)c2ccc(Br)o2)CC1
32 | – | 1400 | 1000 | – | – | CCc1ccc(C(=O)Nc2cccc(C)c2N2CCC3(CC2)OCCO3)o1
33 | – | 270 | 250 | inactive | – | O=C(Nc1cccc(Cl)c1N1CCN(Cc2ccco2)CC1)c1ccc(Br)o1
34 | – | 330 | 530 | – | – | Cc1ccc(C(=O)Nc2cccc(C)c2N2CCC3(CC2)OCCO3)o1
35 | – | 230 | 210 | – | – | Cc1cccc(NC(=O)c2ccc(C#N)o2)c1N1CCC2(CC1)OCCO2
36 | – | 450 | 620 | – | – | COc1ccc(C(=O)Nc2cccc(C)c2N2CCC3(CC2)OCCO3)o1
37 | – | 330 | 310 | – | – | C=CCN1CCN(c2c(Cl)cccc2NC(=O)c2cnc(Br)s2)CC1
38 | – | 260 | 350 | – | – | Cc1cccc(NC(=O)c2ccc(C(F)F)o2)c1N1CCC2(CC1)OCCO2
39 | – | 180 | 200 | inactive | – | C=CCN1CCN(c2c(C)cccc2NC(=O)c2ccc(Br)o2)CC1
40 | – | 360 | 1200 | inactive | – | CN1CCN(c2c(Cl)cccc2NC(=O)c2ccc(Br)o2)CC1
41 | – | 180 | 960 | inactive | – | O=C(Nc1cccc(Cl)c1N1CCN(C2CC2)CC1)c1ccc(Br)o1
42 | – | 880 | 1100 | inactive | – | O=C(Nc1cccc(Cl)c1N1CCN(Cc2ccccc2)CC1)c1ccc(Br)o1
43 | – | 600 | 810 | inactive | – | CC(=O)N1CCN(c2c(Cl)cccc2NC(=O)c2ccc(Br)o2)CC1
44 | – | 1200 | 1000 | inactive | – | O=C(Nc1cccc(Cl)c1N1CCN(c2ccccn2)CC1)c1ccc(Br)o1
45 | – | 40 | 80 | – | – | Cc1cccc(NC(=O)c2ccc(Cl)o2)c1N1CCC2(CC1)OCCO2
